Article PMC10401071 (Cancer Discovery, 2023)

Tests used:
Assay type in all cases: in vivo, human
[1] = Pharmacokinetic analysis of blood samples after oral brigimadlin; details: for AUC(0-inf) / Cmax: oral
Method in brief: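 Oral test compound given to patients with advanced solid tumours, on day 1 of 21-day cycles or days 1 and 8 of 28-day cycles. Cycle 1 blood taken 5 min pre-dose, 1–8 h post-dose on day 1, then once on days 2, 3, 4, 5 and 8. Later cycles: pre-dose and 6 h, day 2, plus days 3 and 8 in cycle 2. Cmax and AUC by noncompartmental analysis.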

[2] = system: advanced or metastatic solid tumors; assay: Antitumor activity, investigator-assessed per RECIST v1.1, PFS by Kaplan–Meier; details: for duration of stable disease: WDLPS; for duration of response: partial response
[3] = Phase Ia dose escalation: dose-limiting toxicities; details: for maximum tolerated dose (MTD): based on DLTs during cycle 1 and BLRM
Method in brief: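 Escalating oral doses, day 1 q21d (10–80 mg) or days 1 and 8 q28d (5–60 mg). DLTs were counted over cycle 1 (21 or 28 days). The MTD was the highest dose with <25% risk of true DLT rate ≥33%, estimated by BLRM with overdose control. The RDE came from a supplementary BLRM on haematologic AEs of interest over the whole treatment period.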

Q: With `Cc1c(C(=O)O)ccc2c3n(nc12)[C@@H]1[C@H](C3)N(CC2CC2)[C@@]2(C(=O)Nc3cc(Cl)ccc32)[C@H]1c1cccc(Cl)c1F` [brigimadlin] as the compound, how does the “dose linearity of plasma exposure (Cmax and AUC0-inf)” value ([1]; after the first dose, both arms, dose range 5 to 80 mg) read?
A: no significant deviation from linearity

Q: And the “dose linearity of plasma exposure (Cmax and AUC0-inf)” value ([1]; dose range 10 to 60 mg)?
A: no significant deviation from linearity

Q: And the AUC(0-inf) ([1]; human, plasma, 60 mg)?
A: 121 µM·h

Q: What about the Cmax ([1]; human, plasma, 60 mg) of the same compound?
A: 2.48 µM

Q: And the AUC(0-inf) ([1]; human, plasma, 80 mg)?
A: 339 µM·h

Q: What about the Cmax ([1]; human, plasma, 80 mg) of the same compound?
A: 4.8 µM

Q: And the half-life ([1]; human, plasma, po, half-life, patients, as summarised in Discussion)?
A: 30 to 60 h

Q: What about the disease control rate ([2]; 12 patients with DDLPS) of the same compound?
A: 75%

Q: And the Complete response ([2]; All patients (N = 54))?
A: 0 n (%)

Q: What about the Confirmed objective response ([2]; All patients (N = 54)) of the same compound?
A: 6 (11.1) n (%)

Q: What about the Disease control ([2]; All patients (N = 54)) of the same compound?
A: 40 (74.1) n (%)

Q: What about the “Not evaluable (best overall response)” value ([2]; All patients (N = 54)) of the same compound?
A: 3 (5.6) n (%)

Q: What about the Partial response ([2]; All patients (N = 54)) of the same compound?
A: 6 (11.1) n (%)

Q: And the Progressive disease ([2]; All patients (N = 54))?
A: 11 (20.4) n (%)

Q: And the Stable disease ([2]; All patients (N = 54))?
A: 34 (63.0) n (%)

Q: What about the overall response rate ([2]; D1D8q4w) of the same compound?
A: 8.0%

Q: What about the Complete response ([2]; D1D8q4w (n = 25)) of the same compound?
A: 0 n (%)

Q: And the Confirmed objective response ([2]; D1D8q4w (n = 25))?
A: 2 (8.0) n (%)

Q: What about the Disease control ([2]; D1D8q4w (n = 25)) of the same compound?
A: 18 (72.0) n (%)

Q: What about the “Not evaluable (best overall response)” value ([2]; D1D8q4w (n = 25)) of the same compound?
A: 2 (8.0) n (%)

Q: What about the Partial response ([2]; D1D8q4w (n = 25)) of the same compound?
A: 2 (8.0) n (%)

Q: And the Progressive disease ([2]; D1D8q4w (n = 25))?
A: 5 (20.0) n (%)

Q: What about the Stable disease ([2]; D1D8q4w (n = 25)) of the same compound?
A: 16 (64.0) n (%)

Q: And the disease control rate ([2]; D1D8q4w arm)?
A: 72.0%

Q: What about the “median progression-free survival (PFS)” value ([2]; D1D8q4w arm, 95% CI: 3.7–18.5) of the same compound?
A: 8.0 months

Q: What about the overall response rate ([2]; D1q3w) of the same compound?
A: 13.8%

Q: And the Complete response ([2]; D1q3w (n = 29))?
A: 0 n (%)

Q: What about the Confirmed objective response ([2]; D1q3w (n = 29)) of the same compound?
A: 4 (13.8) n (%)

Q: And the Disease control ([2]; D1q3w (n = 29))?
A: 22 (75.9) n (%)

Q: And the “Not evaluable (best overall response)” value ([2]; D1q3w (n = 29))?
A: 1 (3.4) n (%)

Q: And the Partial response ([2]; D1q3w (n = 29))?
A: 4 (13.8) n (%)

Q: And the Progressive disease ([2]; D1q3w (n = 29))?
A: 6 (20.7) n (%)

Q: And the Stable disease ([2]; D1q3w (n = 29))?
A: 18 (62.1) n (%)

Q: What about the disease control rate ([2]; D1q3w arm) of the same compound?
A: 75.9%

Q: And the “median progression-free survival (PFS)” value ([2]; D1q3w arm, 95% CI: 3.0–20.7)?
A: 10.6 months

Q: And the “duration of stable disease” value ([2]; one patient)?
A: > 14 months

Q: And the “duration of stable disease” value ([2]; the other two patients)?
A: ~8 months

Q: What about the disease control rate ([2]; all 54 patients) of the same compound?
A: 74.1%

Q: What about the overall response rate ([2]; all 54 patients, data cutoff October 24, 2022) of the same compound?
A: 11.1%

Q: And the PFS ([2]; all seven patients with WDLPS)?
A: > 7.5 months

Q: And the “duration of partial response” value ([2]; four WDLPS patients, ranging up to about 25 months)?
A: ≥ 12 months

Q: What about the “patients achieving PFS ≥14 months” value ([2]; of seven patients with WDLPS) of the same compound?
A: five

Q: What about the “patients achieving a partial response” value ([2]; of seven patients with WDLPS) of the same compound?
A: four

Q: What about the “patients achieving stable disease” value ([2]; of seven patients with WDLPS) of the same compound?
A: three

Q: And the “patients achieving stable disease” value ([2]; of the 12 patients with DDLPS)?
A: nine

Q: And the duration of response ([2]; one patient with MDM2-amplified intrahepatic cholangiocarcinoma)?
A: ~12 months

Q: What about the duration of response ([2]; one patient with MDM2-amplified pancreatic cancer) of the same compound?
A: > 5.5 months

Q: What about the “median progression-free survival (PFS)” value ([2]; overall, preliminary analysis, 95% CI: 3.8–13.5) of the same compound?
A: 8.1 months

Q: What about the disease control rate ([2]; seven patients with WDLPS) of the same compound?
A: 100%

Q: And the “tumor reduction (partial response)” value ([2]; single patient (Fig. 3A), MDM2-amplified WDLPS, 20 mg q3w, starting at cycle 2)?
A: 31%

Q: What about the tumor reduction ([2]; single patient (Fig. 3A), MDM2-amplified WDLPS, cycle 19, dose reduced to 10 mg) of the same compound?
A: 47%

Q: And the “tumor reduction (partial response)” value ([2]; single patient (Fig. 3B), MDM2-amplified WDLPS, 80 mg D1q3w, cycle 3)?
A: 32%

Q: And the best tumor reduction ([2]; single patient (Fig. 3B), MDM2-amplified WDLPS, at data cutoff)?
A: 42%

Q: And the time on treatment ([2]; single patient (Fig. 3B), MDM2-amplified WDLPS, ongoing at data cutoff)?
A: more than 25 months

Q: And the “time on treatment before progressive disease” value ([2]; single patient (Fig. 3D), MDM2-amplified cholangiocarcinoma)?
A: 13.3 months

Q: And the “treatment discontinuation due to a DLT in cycle 1” value ([3]; D1D8q4w arm)?
A: no patient discontinued treatment due to a DLT in cycle 1

Q: And the “patients with DLTs during the MTD evaluation period (cycle 1)” value ([3]; D1D8q4w arm, 5 to 60 mg)?
A: Three

Q: And the “maximum tolerated dose (MTD)” value ([3]; D1D8q4w)?
A: 45 mg

Q: And the “treatment discontinuation due to a DLT in cycle 1” value ([3]; D1q3w arm)?
A: No patient discontinued treatment due to a DLT in cycle 1

Q: What about the “patients with DLTs during the MTD evaluation period (cycle 1)” value ([3]; D1q3w arm, 10 to 80 mg) of the same compound?
A: Five

Q: What about the “maximum tolerated dose (MTD)” value ([3]; D1q3w) of the same compound?
A: 60 mg

Q: And the “patients with DLTs after the MTD evaluation period” value ([3]; both arms)?
A: Seven

Q: What about the “recommended dose for expansion (RDE) for phase Ib” value ([3]; q3w, supplementary BLRM analysis of AEs of interest over entire treatment period) of the same compound?
A: 45 mg
